# Data: ChEMBL document CHEMBL1122973, “Synthesis and platelet aggregation inhibitory activity of 4,5-bis(substituted)-1,2,3-thiadiazoles” (J Med Chem, 1985)
# Assays:
# Format in all cases: functional
# Homo sapiens [1] = species on record: Homo sapiens; test: Potency relative to flurbiprofen in inhibiting collagen-induced platelet aggregation in human platelet-rich plasma (PRP)
# Outline: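 Ratio of activity to flurbiprofen, the internal standard run alongside each day. The IC50 was approximate, from 1/2 log concentration intervals, for collagen-induced aggregation in human PRP. PRP came from citrated blood (200g, 10 min, 10 °C), with platelets adjusted to 3×10^5/mm³ using autologous PPP (2000g, 10 min, 10 °C).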
# Homo sapiens [2] = species on record: Homo sapiens; test: In vitro inhibition of collagen-induced platelet aggregation in human platelet-rich plasma (PRP)
# Outline: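 Citrated human blood spun at 200g, 10 min, 10 °C to give PRP. A further spin at 2000g, 10 min, 10 °C gave PPP, used to adjust the platelet count to 3×10^5/mm³. Collagen triggered aggregation. Approximate IC50 was read from 1/2 log steps of drug concentration. Flurbiprofen served as internal standard for day-to-day variation in platelet sensitivity.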
# Homo sapiens [3] = species on record: Homo sapiens; test: Percent inhibition of collagen-induced Platelet aggregation in human platelet-rich plasma (PRP) at a concentration of 0.032 ug/mL
# Homo sapiens [4] = species on record: Homo sapiens; test: Percent inhibition of collagen-induced Platelet aggregation in human platelet-rich plasma (PRP) at a concentration of 0.01 ug/mL
# Homo sapiens [5] = species on record: Homo sapiens; test: Percent inhibition of collagen-induced Platelet aggregation in human platelet-rich plasma (PRP) at a concentration of 0.001 ug/mL
Compound,Relative potency (Homo sapiens [1]),IC50 (Homo sapiens [2]) [µg/mL],inhibition at 0.032 µg/mL (Homo sapiens [3]) [%],inhibition at 0.01 µg/mL (Homo sapiens [4]) [%],inhibition at 0.001 µg/mL (Homo sapiens [5]) [%]
c1ccc(-c2nnsc2-c2ccccc2)cc1,0.03,3.2,,,
Cl.Cl.Nc1ccc(-c2nnsc2-c2ccc(N)cc2)cc1,0.03,3.2,,,
COc1ccc(-c2snnc2-c2ccc(OC)cc2OC)cc1,3.1,0.032,,,
COc1ccc(-c2nnsc2-c2cccs2)cc1,0.1,1,,,
COc1ccc(-c2snnc2-c2ccc(SC)cc2)cc1,3.1,0.032,,,
Oc1ccc(-c2nnsc2-c2ccc(O)cc2)cc1,0.03,3.2,,,
c1ccc(-c2csnn2)cc1,0.03,3.2,,,
c1csc(-c2nnsc2-c2cccs2)c1,0.03,3.2,,,
COc1ccc(-c2nnsc2-c2ccc(OC)cc2)cc1,100,0.001,55.4,90,32.4
c1ccc(-c2nnsc2-c2ccc3c(c2)OCO3)cc1,0.03,3.2,,,
CC(=O)Oc1ccccc1C(=O)O [ASPIRIN],0.01,,,,
CN(C)c1ccc(-c2nnsc2-c2ccc(N(C)C)cc2)cc1,10,0.01,,,
CCNc1ccc(-c2nnsc2-c2ccc(NCC)cc2)cc1,0.03,3.2,,,
c1ccc(-c2cnns2)cc1,0.03,3.2,,,
COc1ccc(-c2nnsc2-c2ccccc2)cc1,10,0.01,,,
COc1ccc(-c2snnc2-c2ccco2)cc1,3.1,0.032,,,
COc1ccc(-c2snnc2-c2ccccc2)cc1,31.3,0.003,50,56.8,32.4
COc1ccc(-c2csnn2)cc1,0.03,3.2,,,
